Active and inactive are the calls of the source. The calls are words filed in the database; no cut-off is given here.
What was measured:
[1] = system: SR; assay: Growth inhibition of human SR cells assessed as cell growth inhibition at 10 uM incubated for 48 hrs by sulforhodamine B assay; assay type: functional; settings: read-out: GI
[2] = Volume of distribution at steady state in Sprague-Dawley rat at 1 mg/kg, iv by LC-MS/MS analysis; assay type: ADME, organism-based; settings: in vivo, read-out: Vdss
Outline: (§1)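 Male SD rats (199-214 g), three per route, single dose 1 mg/kg iv or 10 mg/kg po. Jugular blood (~200 μL) into heparinized tubes at set times; plasma by centrifugation, protein precipitation with acetonitrile containing verapamil and glibenclamide; drug measured by LC-MS/MS.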

[3] = system: HL-60; assay: Potency index, ratio of IC50 of chidamide to IC50 of test compound against human HL60 cells; assay type: functional
[4] = system: A549; assay: Growth inhibition of human A549 cells assessed as cell growth inhibition at 10 uM incubated for 48 hrs by sulforhodamine B assay; assay type: functional; settings: A549, 48 h, read-out: GI
[5] = system: NCI-H226; assay: Growth inhibition of human NCI-H226 assessed as cell growth inhibition at 10 uM incubated for 48 hrs by sulforhodamine B assay; assay type: functional; settings: NCI-H226, 48 h, read-out: GI
[6] = system: SNB-75; assay: Growth inhibition of human SNB75 cells assessed as cell growth inhibition at 10 uM incubated for 48 hrs by sulforhodamine B assay; assay type: functional; settings: SNB-75, 48 h, read-out: GI
[7] = system: HT-29; assay: Growth inhibition of human HT-29 cells assessed as cell growth inhibition at 10 uM incubated for 48 hrs by sulforhodamine B assay; assay type: functional; settings: HT-29, 48 h, read-out: GI
[8] = Oral bioavailability in Sprague-Dawley rat at 10 mg/kg by LC-MS/MS analysis; assay type: ADME, organism-based; settings: in vivo; outline: as §1
[9] = system: RXF 393; assay: Growth inhibition of human RXF393 cells assessed as cell growth inhibition at 10 uM incubated for 48 hrs by sulforhodamine B assay; assay type: functional; settings: RXF 393, 48 h, read-out: GI
[10] = biological target: Histone deacetylase 8 (Homo sapiens, UniProt Q9BY41); assay: Inhibition of HDAC8 (unknown origin) using Fluor de Lys substrate by fluorescence assay relative to control
Outline: (§2)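 Recombinant HDAC isoform assays run by a contract lab. Compounds in DMSO, 10-dose IC50 mode, 3-fold serial dilution from 50 μM. Duplicate runs; IC50 from curve fitting.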

[11] = AUC (0 to infinity) in Sprague-Dawley rat at 1 mg/kg, iv by LC-MS/MS analysis; assay type: ADME, organism-based; design: dose 1 mg/kg, route intravenous, time infinity; settings: in vivo
Outline: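 Male SD rats, 199-214 g, three per route. Single iv dose of 1 mg/kg or oral dose of 10 mg/kg. About 200 μL blood drawn from the jugular vein into heparinized tubes at set times, then spun to plasma. 30 μL plasma precipitated with CH3CN containing verapamil and glibenclamide as internal standards. Plasma drug level measured by LC-MS/MS.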

[12] = system: 786-0; assay: Growth inhibition of human 786-0 cells assessed as cell growth inhibition at 10 uM incubated for 48 hrs by sulforhodamine B assay; assay type: functional; settings: 786-0, 48 h, read-out: GI
[13] = AUC (0 to t) in Sprague-Dawley rat at 10 mg/kg, po by LC-MS/MS analysis; assay type: ADME, organism-based; settings: in vivo
[14] = biological target: Histone deacetylase 4 (Homo sapiens) (UniProt P56524); assay: Inhibition of HDAC4 (unknown origin) using Fluor de Lys substrate by fluorescence assay relative to control; outline: as §2
[15] = system: KM12; assay: Growth inhibition of human KM12 cells assessed as cell growth inhibition at 10 uM incubated for 48 hrs by sulforhodamine B assay; assay type: functional; settings: KM12, 48 h, read-out: GI
[16] = Metabolic stability in rat liver microsomes assessed as internal clearance at 1 uM preincubated for 10 mins followed by NADPH addition measured upto 60 mins by LC-MS/MS analysis; assay type: ADME, Microsome; settings: read-out: CLH
Outline: (§3)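 Liver microsomes from male SD rat, dog or human at 0.5 mg/mL in 100 mM potassium phosphate pH 7.4 with 1 μM compound. Prewarmed 37 °C 10 min, started with 1 mM NADPH. Stopped at 0, 5, 10, 20, 40, 60 min with cold methanol containing glibenclamide internal standard; supernatant by LC–MS/MS; T1/2 and CLint derived.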

[17] = system: LOX IMVI; assay: Growth inhibition of human LOXIMVI cells assessed as cell growth inhibition at 10 uM incubated for 48 hrs by sulforhodamine B assay; assay type: functional; settings: read-out: GI
[18] = Terminal half life in Sprague-Dawley rat at 10 mg/kg, po by LC-MS/MS analysis; assay type: ADME, organism-based; settings: in vivo, read-out: beta t1/2 (converted); outline: as §1
[19] = species on record: Homo sapiens; assay: Selectivity index, ratio of IC50 of HDCA11 (unknown origin) to IC50 of HDCA1 (unknown origin)
[20] = system: ACHN; assay: Growth inhibition of human ACHN cells assessed as cell growth inhibition at 10 uM incubated for 48 hrs by sulforhodamine B assay; assay type: functional; settings: read-out: GI
[21] = system: SK-MEL-28; assay: Growth inhibition of human SK-MEL-28 cells assessed as cell growth inhibition at 10 uM incubated for 48 hrs by sulforhodamine B assay; assay type: functional; settings: SK-MEL-28, 48 h, read-out: GI
[22] = biological target: Histone deacetylase 11 (Homo sapiens, UniProt Q96DB2); assay: Inhibition of HDAC11 (unknown origin) using Fluor de Lys substrate by fluorescence assay relative to control; outline: as §2
[23] = system: RPMI-8226; assay: Growth inhibition of human RPMI8226 cells assessed as cell growth inhibition at 10 uM incubated for 48 hrs by sulforhodamine B assay; assay type: functional; settings: RPMI-8226, 48 h, read-out: GI
[24] = biological target: Histone deacetylase 7 (Homo sapiens) (UniProt Q8WUI4); assay: Inhibition of HDAC7 (unknown origin) using Fluor de Lys substrate by fluorescence assay relative to control; outline: as §2
[25] = Metabolic stability in human liver microsomes assessed as internal clearance at 1 uM preincubated for 10 mins followed by NADPH addition measured upto 60 mins by LC-MS/MS analysis; assay type: ADME, Microsome; settings: read-out: CLH; outline: as §3
[26] = Metabolic stability in rat liver microsomes assessed as half life at 1 uM preincubated for 10 mins followed by NADPH addition measured upto 60 mins by LC-MS/MS analysis; assay type: ADME, Microsome; outline: as §3
[27] = system: NCI-H322M; assay: Growth inhibition of human NCI-H322M assessed as cell growth inhibition at 10 uM incubated for 48 hrs by sulforhodamine B assay; assay type: functional; settings: read-out: GI
[28] = system: HCT-116; assay: Antiproliferative activity against human HCT116 assessed as reduction in cell viability measured after 72 hrs using alamar blue based fluorescence method; assay type: functional; settings: HCT-116, 72 h
Outline: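 HCT116 and MCF-7 grown in McCoy's 5A with 10% FBS and penicillin/streptomycin at 37 °C, 5% CO2. Cells plated in 96-well format and exposed to drug for 72 h. Alamar blue (1 mM solution) added, incubated 5–6 h, fluorescence read at 530/590 nm.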

[29] = system: UACC-257; assay: Growth inhibition of human UACC257 cells assessed as cell growth inhibition at 10 uM incubated for 48 hrs by sulforhodamine B assay; assay type: functional; settings: UACC-257, 48 h, read-out: GI
[30] = system: UO-31; assay: Growth inhibition of human UO31 cells assessed as cell growth inhibition at 10 uM incubated for 48 hrs by sulforhodamine B assay; assay type: functional; settings: UO-31, 48 h, read-out: GI

Histone deacetylase 8, sequence (Q9BY41 whole entry, canonical isoform): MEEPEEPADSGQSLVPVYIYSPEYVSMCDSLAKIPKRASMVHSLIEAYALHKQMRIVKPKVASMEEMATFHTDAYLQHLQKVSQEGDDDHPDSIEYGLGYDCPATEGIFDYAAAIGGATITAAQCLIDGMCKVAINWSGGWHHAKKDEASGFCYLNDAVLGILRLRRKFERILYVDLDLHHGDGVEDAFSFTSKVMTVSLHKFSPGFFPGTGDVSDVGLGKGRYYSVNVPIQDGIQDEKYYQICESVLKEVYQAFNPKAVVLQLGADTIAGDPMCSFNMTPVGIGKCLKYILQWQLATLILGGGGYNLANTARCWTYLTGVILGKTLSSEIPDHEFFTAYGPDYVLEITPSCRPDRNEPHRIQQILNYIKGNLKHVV
Histone deacetylase 7 (Homo sapiens), sequence (Q8WUI4 whole entry): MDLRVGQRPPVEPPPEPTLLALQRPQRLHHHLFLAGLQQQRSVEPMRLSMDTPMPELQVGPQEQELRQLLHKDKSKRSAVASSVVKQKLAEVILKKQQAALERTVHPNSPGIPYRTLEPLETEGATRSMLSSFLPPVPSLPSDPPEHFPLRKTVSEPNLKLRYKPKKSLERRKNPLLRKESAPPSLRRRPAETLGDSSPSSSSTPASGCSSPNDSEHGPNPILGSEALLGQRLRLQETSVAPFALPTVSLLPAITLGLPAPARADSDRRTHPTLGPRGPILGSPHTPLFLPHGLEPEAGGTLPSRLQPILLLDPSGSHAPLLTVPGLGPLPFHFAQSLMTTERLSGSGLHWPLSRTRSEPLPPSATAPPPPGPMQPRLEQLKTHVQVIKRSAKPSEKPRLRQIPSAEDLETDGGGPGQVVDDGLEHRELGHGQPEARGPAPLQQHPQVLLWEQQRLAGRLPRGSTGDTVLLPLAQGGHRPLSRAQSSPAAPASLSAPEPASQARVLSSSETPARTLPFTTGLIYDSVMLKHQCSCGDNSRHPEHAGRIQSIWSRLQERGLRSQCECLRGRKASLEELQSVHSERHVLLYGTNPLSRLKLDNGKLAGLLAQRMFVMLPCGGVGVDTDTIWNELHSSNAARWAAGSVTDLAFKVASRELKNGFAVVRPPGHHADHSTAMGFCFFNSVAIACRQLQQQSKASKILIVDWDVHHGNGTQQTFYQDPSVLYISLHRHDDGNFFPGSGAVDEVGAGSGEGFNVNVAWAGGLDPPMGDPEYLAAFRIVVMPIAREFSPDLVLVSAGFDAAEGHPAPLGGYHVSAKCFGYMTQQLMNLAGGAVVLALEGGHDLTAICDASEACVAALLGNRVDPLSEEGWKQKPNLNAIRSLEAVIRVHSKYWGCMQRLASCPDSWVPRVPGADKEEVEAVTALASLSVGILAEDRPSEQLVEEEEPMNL
Histone deacetylase 11, sequence (Q96DB2 whole entry): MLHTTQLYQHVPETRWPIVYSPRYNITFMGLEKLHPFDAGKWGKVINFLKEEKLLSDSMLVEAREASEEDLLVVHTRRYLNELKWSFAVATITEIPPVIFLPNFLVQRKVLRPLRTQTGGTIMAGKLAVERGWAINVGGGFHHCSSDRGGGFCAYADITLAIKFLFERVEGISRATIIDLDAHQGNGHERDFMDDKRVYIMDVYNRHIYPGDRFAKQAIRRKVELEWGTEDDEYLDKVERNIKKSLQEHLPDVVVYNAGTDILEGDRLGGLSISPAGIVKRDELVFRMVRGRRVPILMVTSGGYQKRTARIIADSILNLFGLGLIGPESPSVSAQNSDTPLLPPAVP
Histone deacetylase 4 (Homo sapiens), sequence (P56524 whole entry): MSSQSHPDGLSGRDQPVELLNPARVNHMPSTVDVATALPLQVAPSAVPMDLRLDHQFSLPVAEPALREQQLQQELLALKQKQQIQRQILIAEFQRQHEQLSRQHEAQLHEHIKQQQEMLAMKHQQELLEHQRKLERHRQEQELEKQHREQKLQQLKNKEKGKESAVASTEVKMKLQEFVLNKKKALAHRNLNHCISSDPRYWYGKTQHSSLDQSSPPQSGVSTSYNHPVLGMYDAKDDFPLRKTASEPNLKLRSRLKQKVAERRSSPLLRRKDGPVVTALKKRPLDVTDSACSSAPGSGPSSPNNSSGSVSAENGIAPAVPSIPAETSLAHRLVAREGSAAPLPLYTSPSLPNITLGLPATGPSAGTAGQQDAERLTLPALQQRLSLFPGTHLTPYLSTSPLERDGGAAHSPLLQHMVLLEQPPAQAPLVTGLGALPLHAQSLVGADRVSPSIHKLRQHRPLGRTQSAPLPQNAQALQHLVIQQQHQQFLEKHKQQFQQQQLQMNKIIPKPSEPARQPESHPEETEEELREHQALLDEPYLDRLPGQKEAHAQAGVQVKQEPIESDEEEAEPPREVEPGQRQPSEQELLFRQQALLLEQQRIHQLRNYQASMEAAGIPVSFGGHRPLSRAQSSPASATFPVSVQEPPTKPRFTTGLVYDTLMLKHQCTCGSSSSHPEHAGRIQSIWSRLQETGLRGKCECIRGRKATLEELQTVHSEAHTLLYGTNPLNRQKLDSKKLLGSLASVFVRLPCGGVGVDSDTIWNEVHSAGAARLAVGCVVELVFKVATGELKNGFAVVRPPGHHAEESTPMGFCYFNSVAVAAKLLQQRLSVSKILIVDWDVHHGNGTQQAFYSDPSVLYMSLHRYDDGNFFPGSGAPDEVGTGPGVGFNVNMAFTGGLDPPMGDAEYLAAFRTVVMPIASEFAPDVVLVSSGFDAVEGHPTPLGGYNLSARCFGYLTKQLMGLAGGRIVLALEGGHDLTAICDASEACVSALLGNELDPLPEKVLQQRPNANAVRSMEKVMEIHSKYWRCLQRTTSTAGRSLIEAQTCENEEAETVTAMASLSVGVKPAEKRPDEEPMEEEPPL

## Nc1cc(F)ccc1NC(=O)c1ccc(CNC(=O)/C=C2\NC(=O)c3ccccc32)cc1
[1]
  inhibition of growth at 10 µM: 57.6%
[2]
  Vd: 0.493 L/kg
[3]
  Ratio IC50: 5
[4]
  inhibition of growth at 10 µM: 12.2%
[5]
  inhibition of growth at 10 µM: 30.2%
[6]
  inhibition of growth at 10 µM: 30.6%
[7]
  inhibition of growth at 10 µM: 40.4%
[8]
  bioavailability: 16%
[9]
  inhibition of growth at 10 µM: 17.5%
[10]
  IC50: 1080 nM
[11]
  AUC(0-inf): 784 ng·h/mL
[12]
  inhibition of growth at 10 µM: 7.02%
[13]
  AUC(0-t): 1710 ng·h/mL
[14]
  inhibition: inactive
[15]
  inhibition of growth at 10 µM: 26.9%
[16]
  microsomal CLint at 1 µM: 11.7 µL/min/mg
[17]
  inhibition of growth at 10 µM: 15.7%
[18]
  half-life: 1.3 h
[19]
  Ratio IC50: 10
[20]
  inhibition of growth at 10 µM: 15%
[21]
  inhibition of growth at 10 µM: 33.8%
[22]
  IC50: 632 nM
[23]
  inhibition of growth at 10 µM: 59.8%
[24]
  inhibition: inactive
[25]
  microsomal CLint at 1 µM: 4.8 µL/min/mg
[26]
  half-life at 1 µM: 2.02 h
[27]
  inhibition of growth at 10 µM: 14.2%
[28]
  IC50: 432 nM
[29]
  inhibition of growth at 10 µM: 36.6%
[30]
  inhibition of growth at 10 µM: 50.1%

Source: ChEMBL document CHEMBL4387704, “Design, synthesis and biological evaluation of novel isoindolinone derivatives as potent histone deacetylase inhibitors” (Eur J Med Chem, 2019)
